TRPC6 activator = mouse TRPC6 channel activators, primary screen, cell-based, HEK293, membrane potential dye | Short transient receptor potential channel 6 (Mus musculus), Q61143 | HEK293-TRPC6 membrane potential dye fluorescence; hits give high values | B-score at 10 µM | hit rate 0.13% among 310,000 | AID 2550, 2010;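 active means B-score of the integrated fluorescence ratio above library mean plus 3 SD, and starting fluorescence ratio within library mean plus 5 SD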;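 further: higher score means more depolarization so channel activation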
TRPC4 act = activators of mouse TRPC4 channel, primary screen, Fluo4 calcium, HEK293 TRPC4beta/mu-opioid cells; Short transient receptor potential channel 4 (Mus musculus), Q9QUQ5; Fluo4 calcium fluorescence; hits give high values; B-score at 10 µM; hit rate 0.49% among 310,000; AID 2237, 2010;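 active means B-score above 5 SD of library B-scores, and initial fluorescence ratio not above library mean plus 5 SD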;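 further: positive B-score marks a calcium rise read as TRPC4 activation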
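Technique: kinetic Fluo4 calcium fluorescence; Test system: TRPC4beta and mu-opioid receptor HEK293 stable cells; Measure: B-scored integrated calcium fluorescence ratio; Benchmarks: low control buffer alone, high control maximal DAMGO; Schedule: 45 min room-temperature Fluo4 loading, 110 s read.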
TRPC4 PAM = positive allosteric modulators of TRPC4, primary screen, cell-based, mouse TRPC4beta, HEK293 mu-opioid, Fluo-4 calcium; Short transient receptor potential channel 4 (Mus musculus), Q9QUQ5; DAMGO EC20, Fluo-4 Ca2+ flux; hits give high values; B-score at 10 µM; hit rate 0.42% among 310,000; AID 2227, 2009;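 active means B-score of calcium response area above 5 SD of library B-scores, with initial fluorescence ratio within 5 SD of library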;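 further: B-score of integrated fluorescence ratio over time as area under calcium response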
TRPC6 inh = mouse TRPC6 channel inhibitors, primary screen, cell-based, HEK293, membrane potential dye; Short transient receptor potential channel 6 (Mus musculus), Q61143; ACh-evoked depolarization; hits give low values; B-score at 10 µM; hit rate 1.1% among 310,000; AID 2553, 2010;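 active means B-score under library mean minus 3 SD, initial fluorescence not abnormally high, positive integrated signal ratio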;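 further: B-score derived from integrated fluorescence ratio over the kinetic read; more negative B-score means stronger inhibition of depolarization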
TRPC4 block = inhibitors of mouse TRPC4 channel, primary screen, Fluo4 calcium, HEK293 TRPC4beta/mu-opioid cells. DAMGO-evoked Fluo4 calcium flux; hits give low values. B-score at 10 µM. AID 2247, 2010. Short transient receptor potential channel 4 (Mus musculus), Q9QUQ5. hit rate 0.39% among 300,000;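 active means B-score over 3 SD under the library average, no early fluorescence shift, positive overall ratio signal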
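material = TRPC4beta/mu-opioid receptor HEK293 cell line | probe or stimulus = sequential submaximal and maximal DAMGO stimulation | compound dosing = one concentration per compound | measured by = Fluo4 Ca2+ flux fluorescence | evaluation = integrated fluorescence ratio relative to baseline, converted to per-well B score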
TRPC4 spec 2 = mouse TRPC4 off-target activity of TRPC6 inhibitors, second screen | AID 2776 | shares compounds with TRPC6 inh | hit rate 42% among 920 | inhibition, % at 10 µM | HEK293 TRPC4/MOR, membrane potential dye fluorescence; channel activated by saturating DAMGO dose;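 active means compounds whose fluorescence signal differed from control wells by over 3 SD, either direction, in both duplicate plates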
TRPC4 spec = mouse TRPC4 modulation by TRPC6 hits, confirmation, selectivity assay for TRPC6 inhibitor project, cell-based, HEK293 TRPC4/mu-opioid, membrane potential dye; shares compounds with TRPC6 inh; activity change, negative = inhibition, % at 10 µM; membrane potential fluorescence; AID 2777, 2010; hit rate 61% among 920;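 active means rise or fall in signal beyond 3 SD of buffer-only wells in both replicate plates, either sign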;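 further: integrated kinetic ratio of fluorescence range over baseline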
HEK293 MPD ctr 2-1 = nonspecific membrane potential effects, parental HEK293, confirmation, counter-screen for TRPC6 inhibitor project, cell-based, second counter screen. signal change vs control, % at 10 µM. shares compounds with TRPC6 inh. hit rate 31% among 920. parental HEK293 membrane potential dye fluorescence; maximal acetylcholine challenge after compound addition;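 active means membrane potential signal moving either way by over 3 SD of the maximum-effect control, in both duplicate plates, meaning non-specific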
HEK293 MPD ctr-1 = membrane potential modulation in parental HEK293, confirmation, counter-screen for TRPC6 inhibitor project, cell-based. shares compounds with TRPC6 inh. parental HEK293 membrane potential dye fluorescence. membrane potential signal change, % at 10 µM. hit rate 60% among 920. AID 2780, 2010;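 active means membrane potential signal shifting up or down by more than 3 SD of buffer-only wells, on both duplicate plates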
HEK293 MPD ctr-2 = parental HEK293 membrane potential modulation, confirmation, counter-screen for TRPC6 modulator project, cell-based | shares compounds with TRPC6 inh | membrane potential dye fluorescence | membrane potential signal change, % at 10 µM | hit rate 51% among 2,400 | AID 488924, 2010;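 active means membrane potential signal moves up or down beyond 5 SD from buffer-only wells, on both duplicate plates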
HEK293 MPD ctr 2-2 = second check of TRPC6 modulator effects in parental HEK293 cells; shares compounds with TRPC6 inh; membrane potential dye fluorescence; after compound, maximal acetylcholine stimulation; inhibition, % at 10 µM; hit rate 14% among 2,400; AID 488926;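 active means membrane potential signal drops by more than 5 SD from the mean control signal, in both duplicate plates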;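 further: plate controls were acetylcholine ECmax control wells for no effect and buffer only wells for full effect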
TRPC4/MOR mod = TRPC4 modulation by TRPC6 hit compounds, confirmation, selectivity assay for TRPC6 modulator project, cell-based, HEK293 TRPC4/mu-opioid, membrane potential dye, mouse | shares compounds with TRPC6 inh | membrane potential fluorescence | percent change from control (negative = decrease, positive = increase), % at 10 µM | hit rate 69% among 2,400 | AID 488927, 2010;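 active means membrane potential signal moved up or down beyond 5 SD of buffer control wells, in both duplicate plates, actives on both sides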;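 further: plate controls were assay buffer wells for no effect and DAMGO maximal-effect wells for full effect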
TRPC4/MOR inh 2 = second selectivity test of TRPC6 modulators against mouse TRPC4. inhibition, % at 10 µM. shares compounds with TRPC6 inh. hit rate 55% among 2,400. HEK293 TRPC4/mu-opioid, membrane potential dye fluorescence; stimulated with maximal-effect DAMGO;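 active means drop in membrane potential signal beyond 5 SD of the control wells in both duplicate plates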;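 further: TRPC4 counter screen for TRPC6 hits run under conditions tuned for TRPC6 not TRPC4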
TRPC6 inh conf = mouse TRPC6 channel inhibitors, confirmation, HEK293 cells, membrane potential dye, duplicate | ACh-evoked depolarization | hit rate 43% among 3,300 | AID 488960, 2010 | shares compounds with TRPC6 inh | inhibition, % at 10 µM;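 active means fluorescence ratio falls more than 5 SD below the full-stimulation control mean, in both duplicate runs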;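 further: integrated fluorescence ratio of peak minus minimum over baseline after agonist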
TRPC6 act conf = mouse TRPC6 channel activators, confirmation, HEK293 cells, membrane potential dye, duplicate; shares compounds with TRPC6 inh; HEK293-TRPC6 membrane potential dye fluorescence, FDSS; activation, % at 10 µM; hit rate 11% among 2,800; AID 488961, 2010;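 active means ratio signal rise beyond 5 SD above unstimulated control wells' mean, seen in both duplicate runs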;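 further: plate controls were buffer EC0 wells for no effect and acetylcholine ECmax response for full effect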
Active calls of the source: *; i = inactive; / = not tested or not shown. Shown are actives, neighbours in structure and some others; about 2.3% of the full set was active somewhere.

SMILES	TRPC6 activator	TRPC4 act	TRPC4 PAM	TRPC6 inh	TRPC4 block	TRPC6 inh conf	TRPC6 act conf	others
CCOc1ccc(S(=O)(=O)NNS(=O)(=O)c2ccc(C)cc2C)cc1	i	i	i	i	i	/	/
CCOC(=O)c1sc(-c2ccc(F)cc2)cc1NC(=O)Nc1ccccc1OC	i	i	i	i	i	/	/
COc1ccc(F)cc1S(=O)(=O)Nc1cc2c3c(c1)CCN3C(=O)CC2	i	i	i	i	i	/	/
NC1=NC(=Nc2ccc(Br)cc2)c2ccccc21	i	i	i	-5*	i	i	i	HEK293 MPD ctr-2=i;HEK293 MPD ctr 2-2=i;TRPC4/MOR mod=-17%*;TRPC4/MOR inh 2=40%*
CC1CCN(C(=O)c2cccc(S(=O)(=O)N3CCCCC3)c2)CC1	13*	i	i	-8.3*	i	73%*	106%*	HEK293 MPD ctr-2=108%*;HEK293 MPD ctr 2-2=i;TRPC4/MOR mod=20%*;TRPC4/MOR inh 2=i
CCN(CC)CCn1c(NC(=O)c2ccccc2O)nc2ccccc21	i	i	i	-12*	i	88%*	i	TRPC4 spec 2=20%*;TRPC4 spec=-26%*;HEK293 MPD ctr 2-1=3.5%*;HEK293 MPD ctr-1=-336%*
CN1CCN(c2nc3c(c(=O)n(C)c(=O)n3C)n2CCSc2nnnn2-c2ccccc2)CC1	i	i	i	-7.3*	i	50%*	i	HEK293 MPD ctr-2=-114%*;HEK293 MPD ctr 2-2=100%*;TRPC4/MOR mod=-41%*;TRPC4/MOR inh 2=56%*
Cc1cc(Cl)ccc1OCC(=O)NCCC(=O)O	i	i	i	-6.6*	i	i	i	TRPC4 spec 2=i;TRPC4 spec=i;HEK293 MPD ctr 2-1=i;HEK293 MPD ctr-1=i
CCc1ccc(NC(=O)C2=CC(c3ccc(OC)c(OC)c3)=NS(=O)(=O)N2C)cc1	i	i	i	-5.7*	i	i	i	HEK293 MPD ctr-2=i;HEK293 MPD ctr 2-2=i;TRPC4/MOR mod=-18%*;TRPC4/MOR inh 2=66%*
Cc1ccc(Nc2cc(C(=O)NCCCN3CCOCC3)c3ccccc3n2)cc1C	i	i	i	i	i	/	/
Oc1ccc(Nc2nc(N3CCCC3)c3ccccc3n2)cc1	i	i	i	-11*	-6*	71%*	i	TRPC4 spec 2=56%*;TRPC4 spec=-19%*;HEK293 MPD ctr 2-1=32%*;HEK293 MPD ctr-1=-262%*
COc1ccc(N2CCc3c(C)nc4c(OC)cc(OC)cc4c32)cc1	i	i	i	-5.7*	i	55%*	i	HEK293 MPD ctr-2=-173%*;HEK293 MPD ctr 2-2=76%*;TRPC4/MOR mod=-24%*;TRPC4/MOR inh 2=56%*
CC(Oc1cccc(Cl)c1)C(=O)Nc1cc(S(=O)(=O)N2CCOCC2)ccc1N1CCCCC1 (centres undefined)	i	i	i	i	i	/	/
Cn1nc([N+](=O)[O-])c(C(C#N)c2ccccn2)c(Cl)c1=O (centres undefined)	i	i	i	i	i	/	/
NCCC(=O)N1c2ccccc2Sc2ccc(Cl)cc21	i	i	i	i	i	/	/
Cc1nn(CC(=O)N2CCOCC2)c(=O)c2nn(-c3ccccc3)c(C)c12	i	i	i	i	i	/	/
CCCc1cc(NC(=O)CCl)n(-c2ccccc2)n1	i	i	i	i	i	/	/
CCSc1nnc(NC(=O)[C@@H](NC(=O)c2ccc(C(C)(C)C)cc2)C(C)C)s1	i	i	i	i	i	/	/
O=C(Nc1cccc([N+](=O)[O-])c1)c1ccc2c(c1)C(=O)N(c1ccccn1)C2=O	i	i	i	i	i	/	/
NS(=O)(=O)c1ccc(CNC(=O)Cc2ccsc2)cc1	i	i	i	i	i	/	/
Cc1ccc(NS(=O)(=O)c2c(C)[nH]c(C)c2C(=O)N2CCCC2)cc1Cl	i	i	i	i	i	/	/
COc1ccc(Cn2c(=N)c(C(=O)NCC3CCCO3)cc3c(=O)n4ccccc4nc32)cc1 (centres undefined)	i	i	i	-6.5*	i	44%*	i	HEK293 MPD ctr-2=i;HEK293 MPD ctr 2-2=i;TRPC4/MOR mod=-10%*;TRPC4/MOR inh 2=36%*
CCN1CCN(c2ncc(C(=O)Nc3c(F)cc(F)cc3Br)c3ccccc23)CC1	i	i	i	i	i	/	/
Cc1cc(N2CCN(c3ccc([N+](=O)[O-])c4cccnc34)CC2)c2ccccc2n1	i	i	i	i	i	/	/
Cc1ccc([N+](=O)[O-])cc1NC(=S)NCCc1ccccc1	i	i	i	i	i	/	/

Screens (PubChem)
